The source of these data is PMC10973196 (Saudi Pharmaceutical Journal : SPJ, 2024).

Values after ≈ are worked out from the molar mass of the structure shown. Bounds are passed on as bounds.

Series [1] concerns lung cancer cell (A549). Put plainly: Cell viability. The class given is cell-based. The following applies: Homo sapiens, A549, 48 h, read-out: IC50, cytotoxic activity. In outline:
(§1)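 Cells were seeded in 96-well plates, grown for 24 h, then exposed to test compounds at various concentrations for 48 h. MTT solution (5 mg/mL) was added for 2–4 h at 37 °C, and formazan absorbance was read at 570 nm. Viability was expressed as treated/untreated absorbance ×100, and IC50 was fitted from viability dose-response curves.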

Series [2] can be described thus: Cell viability. Format: cell-based. The note with it: human, normal HUVEC cells. An outline of the steps: as §1
Series [3] concerns the target SARS-CoV-2 main protease (Mpro) (Severe acute respiratory syndrome coronavirus 2, UniProt P0DTD1). Put plainly: biochemical.

For orientation: IC50 means the concentration at which inhibition is half-maximal. Take `O=c1cc(-c2ccc(O)cc2)oc2cc(O)c([C@@H]3O[C@H](CO)[C@@H](O)[C@H](O)[C@H]3O)c(O)c12` [Compound 14, apigenin-6-C-β-D-glucoside (isovitexin)]: the IC50 in series [1] is above 100 µg/mL; in series [3], 21.7 µM. Moreover, the concentration for half-maximal inhibition (IC50) at 48 h in series [2] was above 100 µg/mL.
With `C[C@@H]1O[C@@H](Oc2cc3c(=O)oc4c(O)c(O)cc5c(=O)oc(c2O)c3c45)[C@H](O)[C@H](O)[C@H]1O` [Compound 10, ellagic acid-2-O-α-L-rhamnopyranoside (eschweilenol C)], the results for the IC50 in series [1] and in series [3] were above 100 µg/mL and 22.3 µM, respectively. The half-maximal inhibitory concentration (IC50) at 48 h in series [2] is above 100 µg/mL.
Regarding `COc1cccc2c1C(=O)c1c(O)c3c(c(O)c1C2=O)C[C@@](O)(C(=O)CO)C[C@@H]3O[C@H]1C[C@H](N)[C@H](O)[C@H](C)O1` [Doxorubicin, reference compound], the IC50 in series [1] was determined as 1.45 ± 0.05 µg/mL (≈ 2.67 µM). Also, in series [2], half-maximal inhibition (IC50 at 48 h) was put at 2.5 ± 0.1 µg/mL (≈ 4.6 µM).
